Laboratory results reported in ChEMBL document CHEMBL4118021, “Studies of TAK1-centered polypharmacology with novel covalent TAK1 inhibitors” (Bioorg Med Chem, 2017).

Tests used:
[1] = target: eIF-2-alpha kinase GCN2 (Homo sapiens) (UniProt Q9P2K8); assay: Inhibition of GCN2 domain2 in human SKCO1 cells at 1 uM after 4 hrs using biotin labeled DLKPVNIFLDSDDHVK probe by mass-spectrometric analysis relative to control; format: cell-based
[2] = Increase in secretion of basic-FGF in TNFalpha activated RA patient-derived synovial fibroblasts at 0.6 to 3 uM preincubated for 3 hrs followed by TNFalpha stimulation measured after 18 hrs by sandwich immunoassay; details: human
In short: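 Primary RA patient synovial fibroblasts (donor RA2159) were seeded at 1000 cells/well, grown about 24 h, then starved overnight and again about 4 h in basal medium with 0.1% BSA. Cells were pre-incubated 3 h with inhibitor (0.6 or 3 μM) or DMSO, then stimulated 18 h with 10 ng/mL TNFα. Paired wells were pooled, in biological duplicate. Pooled supernatants were diluted 1:3 and read on Luminex bead sandwich immunoassays, with mock-medium background and spiked-ligand controls.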

[3] = target: Serine/threonine-protein kinase PLK1 (Homo sapiens) (UniProt P53350); assay: Inhibition of PLK1 in human SKCO1 cells at 1 uM after 4 hrs using biotin labeled CFEISDADTKEVFAGKIVPK probe by mass-spectrometric analysis relative to control; format: cell-based
In short: (§1)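 Live SK-CO-1 cells exposed to compound at 1 μM or DMSO for 4 h (KiNativ). Lysates then labeled with lysine-reactive ATP/ADP-biotin probe, and probe-labeled kinase peptides quantified by mass spectrometry. Percent inhibition of probe-dependent recovery calculated relative to DMSO-treated cells.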

[4] = target: T1, Serine/threonine-protein kinase tousled-like 1 (Homo sapiens) (UniProt Q9UKI8); assay: Inhibition of TLK1 in human SKCO1 cells at 1 uM after 4 hrs using biotin labeled YLNEIKPPIIHYDLKPGNILLVDGTACEIK probe by mass-spectrometric analysis relative to control; format: cell-based; in short: as §1
T1 sequence (whole entry): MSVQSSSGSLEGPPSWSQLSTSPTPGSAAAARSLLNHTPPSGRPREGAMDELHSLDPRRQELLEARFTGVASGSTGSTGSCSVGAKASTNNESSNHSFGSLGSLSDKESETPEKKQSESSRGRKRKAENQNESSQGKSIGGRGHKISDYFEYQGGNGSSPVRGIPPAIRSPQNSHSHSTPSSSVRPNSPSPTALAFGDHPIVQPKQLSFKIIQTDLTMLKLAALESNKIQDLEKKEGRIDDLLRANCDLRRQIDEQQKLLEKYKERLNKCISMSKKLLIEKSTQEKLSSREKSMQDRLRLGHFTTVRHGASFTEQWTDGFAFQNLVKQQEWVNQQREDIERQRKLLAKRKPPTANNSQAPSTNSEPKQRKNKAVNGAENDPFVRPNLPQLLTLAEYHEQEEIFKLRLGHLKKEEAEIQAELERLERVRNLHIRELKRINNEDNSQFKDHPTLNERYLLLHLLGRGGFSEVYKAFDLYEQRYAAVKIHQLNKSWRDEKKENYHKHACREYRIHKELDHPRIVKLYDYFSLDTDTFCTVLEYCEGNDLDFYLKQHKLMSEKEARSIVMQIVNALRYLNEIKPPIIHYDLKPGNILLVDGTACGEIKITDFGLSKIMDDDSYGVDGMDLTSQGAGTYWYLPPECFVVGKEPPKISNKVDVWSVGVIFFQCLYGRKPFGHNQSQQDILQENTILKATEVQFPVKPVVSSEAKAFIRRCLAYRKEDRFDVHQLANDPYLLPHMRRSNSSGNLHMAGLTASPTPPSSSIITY

[5] = target: Glycogen synthase kinase-3 alpha (Homo sapiens) (UniProt P49840); assay: Inhibition of GSK3A in human SKCO1 cells at 1 uM after 4 hrs using biotin labeled DIKPQNLLVDPDTAVLK probe by mass-spectrometric analysis relative to control; format: cell-based
[6] = target: Serine/threonine-protein kinase MARK2 (Homo sapiens) (UniProt Q7KZI7); assay: Inhibition of MARK2 in human SKCO1 cells at 1 uM after 4 hrs using biotin labeled DLKAENLLLDADMNIK probe by mass-spectrometric analysis relative to control; format: cell-based
[7] = target: Cyclin-dependent kinase 2 (Homo sapiens) (UniProt P24941); assay: Inhibition of CDK2 in human SKCO1 cells at 1 uM after 4 hrs using biotin labeled DLKPQNLLINTEGAIK probe by mass-spectrometric analysis relative to control; format: cell-based
[8] = target: Ribosomal protein S6 kinase alpha-1 (Homo sapiens) (UniProt Q15418); assay: Inhibition of RSK1 domain1 in human SKCO1 cells at 1 uM after 4 hrs using biotin labeled DLKPENILLDEEGHIK probe by mass-spectrometric analysis relative to control; format: cell-based; details: pooled result: one value given for 3 cell lines, strains, targets or settings; in short: as §1
[9] = target: DNA-dependent protein kinase catalytic subunit (Homo sapiens) (UniProt P78527); assay: Inhibition of DNAPK in human SKCO1 cells at 1 uM after 4 hrs using biotin labeled EHPFLVKGGEDLR probe by mass-spectrometric analysis relative to control; format: cell-based
[10] = target: T2, Serine/threonine-protein kinase Chk1 (Homo sapiens) (UniProt O14757); assay: Inhibition of CHK1 in human SKCO1 cells at 1 uM after 4 hrs using biotin labeled DIKPENLLLDER probe by mass-spectrometric analysis relative to control; format: cell-based
T2 sequence (whole entry): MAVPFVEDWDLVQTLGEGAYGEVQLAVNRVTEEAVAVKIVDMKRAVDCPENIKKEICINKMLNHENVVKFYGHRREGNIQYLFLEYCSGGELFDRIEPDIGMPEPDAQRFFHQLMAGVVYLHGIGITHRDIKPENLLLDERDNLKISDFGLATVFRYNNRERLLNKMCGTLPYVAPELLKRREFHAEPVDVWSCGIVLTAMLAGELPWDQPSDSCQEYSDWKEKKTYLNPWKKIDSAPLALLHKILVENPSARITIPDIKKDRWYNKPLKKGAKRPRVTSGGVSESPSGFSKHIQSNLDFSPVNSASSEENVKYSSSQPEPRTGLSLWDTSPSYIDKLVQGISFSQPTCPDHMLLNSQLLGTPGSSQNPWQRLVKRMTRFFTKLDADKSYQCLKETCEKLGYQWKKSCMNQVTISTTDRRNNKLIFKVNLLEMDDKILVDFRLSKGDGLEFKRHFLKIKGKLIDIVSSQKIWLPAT

[11] = target: Serine/threonine-protein kinase PRP4 homolog (Homo sapiens) (UniProt Q13523); assay: Inhibition of PRP4 in human SKCO1 cells at 1 uM after 4 hrs using biotin labeled CNILHADIKPDNILVNESK probe by mass-spectrometric analysis relative to control; format: cell-based; in short: as §1
[12] = target: Mitogen-activated protein kinase kinase kinase kinase 4 (Homo sapiens) (UniProt O95819); assay: Inhibition of ZC1/HGK in human SKCO1 cells at 1 uM after 4 hrs using biotin labeled DIKGQNVLLTENAEVK probe by mass-spectrometric analysis relative to control; format: cell-based; details: pooled result: one value given for 3 cell lines, strains, targets or settings; in short: as §1
[13] = target: 1-phosphatidylinositol 3-phosphate 5-kinase (Homo sapiens) (UniProt Q9Y2I7); assay: Inhibition of PIP5K3 in human SKCO1 cells at 1 uM after 4 hrs using biotin labeled GGKSGAAFYATEDDRFILK probe by mass-spectrometric analysis relative to control; format: cell-based; in short: as §1
[14] = target: Ribosomal protein S6 kinase alpha-1 (Homo sapiens) (UniProt Q15418); assay: Inhibition of RSK1 domain1 in human SKCO1 cells at 1 uM after 4 hrs using biotin labeled LTDFGLSKEAIDHEKK probe by mass-spectrometric analysis relative to control; format: cell-based; in short: as §1

Sequence of 1-phosphatidylinositol 3-phosphate 5-kinase (Homo sapiens) (Q9Y2I7 whole entry, the tested form may be a part): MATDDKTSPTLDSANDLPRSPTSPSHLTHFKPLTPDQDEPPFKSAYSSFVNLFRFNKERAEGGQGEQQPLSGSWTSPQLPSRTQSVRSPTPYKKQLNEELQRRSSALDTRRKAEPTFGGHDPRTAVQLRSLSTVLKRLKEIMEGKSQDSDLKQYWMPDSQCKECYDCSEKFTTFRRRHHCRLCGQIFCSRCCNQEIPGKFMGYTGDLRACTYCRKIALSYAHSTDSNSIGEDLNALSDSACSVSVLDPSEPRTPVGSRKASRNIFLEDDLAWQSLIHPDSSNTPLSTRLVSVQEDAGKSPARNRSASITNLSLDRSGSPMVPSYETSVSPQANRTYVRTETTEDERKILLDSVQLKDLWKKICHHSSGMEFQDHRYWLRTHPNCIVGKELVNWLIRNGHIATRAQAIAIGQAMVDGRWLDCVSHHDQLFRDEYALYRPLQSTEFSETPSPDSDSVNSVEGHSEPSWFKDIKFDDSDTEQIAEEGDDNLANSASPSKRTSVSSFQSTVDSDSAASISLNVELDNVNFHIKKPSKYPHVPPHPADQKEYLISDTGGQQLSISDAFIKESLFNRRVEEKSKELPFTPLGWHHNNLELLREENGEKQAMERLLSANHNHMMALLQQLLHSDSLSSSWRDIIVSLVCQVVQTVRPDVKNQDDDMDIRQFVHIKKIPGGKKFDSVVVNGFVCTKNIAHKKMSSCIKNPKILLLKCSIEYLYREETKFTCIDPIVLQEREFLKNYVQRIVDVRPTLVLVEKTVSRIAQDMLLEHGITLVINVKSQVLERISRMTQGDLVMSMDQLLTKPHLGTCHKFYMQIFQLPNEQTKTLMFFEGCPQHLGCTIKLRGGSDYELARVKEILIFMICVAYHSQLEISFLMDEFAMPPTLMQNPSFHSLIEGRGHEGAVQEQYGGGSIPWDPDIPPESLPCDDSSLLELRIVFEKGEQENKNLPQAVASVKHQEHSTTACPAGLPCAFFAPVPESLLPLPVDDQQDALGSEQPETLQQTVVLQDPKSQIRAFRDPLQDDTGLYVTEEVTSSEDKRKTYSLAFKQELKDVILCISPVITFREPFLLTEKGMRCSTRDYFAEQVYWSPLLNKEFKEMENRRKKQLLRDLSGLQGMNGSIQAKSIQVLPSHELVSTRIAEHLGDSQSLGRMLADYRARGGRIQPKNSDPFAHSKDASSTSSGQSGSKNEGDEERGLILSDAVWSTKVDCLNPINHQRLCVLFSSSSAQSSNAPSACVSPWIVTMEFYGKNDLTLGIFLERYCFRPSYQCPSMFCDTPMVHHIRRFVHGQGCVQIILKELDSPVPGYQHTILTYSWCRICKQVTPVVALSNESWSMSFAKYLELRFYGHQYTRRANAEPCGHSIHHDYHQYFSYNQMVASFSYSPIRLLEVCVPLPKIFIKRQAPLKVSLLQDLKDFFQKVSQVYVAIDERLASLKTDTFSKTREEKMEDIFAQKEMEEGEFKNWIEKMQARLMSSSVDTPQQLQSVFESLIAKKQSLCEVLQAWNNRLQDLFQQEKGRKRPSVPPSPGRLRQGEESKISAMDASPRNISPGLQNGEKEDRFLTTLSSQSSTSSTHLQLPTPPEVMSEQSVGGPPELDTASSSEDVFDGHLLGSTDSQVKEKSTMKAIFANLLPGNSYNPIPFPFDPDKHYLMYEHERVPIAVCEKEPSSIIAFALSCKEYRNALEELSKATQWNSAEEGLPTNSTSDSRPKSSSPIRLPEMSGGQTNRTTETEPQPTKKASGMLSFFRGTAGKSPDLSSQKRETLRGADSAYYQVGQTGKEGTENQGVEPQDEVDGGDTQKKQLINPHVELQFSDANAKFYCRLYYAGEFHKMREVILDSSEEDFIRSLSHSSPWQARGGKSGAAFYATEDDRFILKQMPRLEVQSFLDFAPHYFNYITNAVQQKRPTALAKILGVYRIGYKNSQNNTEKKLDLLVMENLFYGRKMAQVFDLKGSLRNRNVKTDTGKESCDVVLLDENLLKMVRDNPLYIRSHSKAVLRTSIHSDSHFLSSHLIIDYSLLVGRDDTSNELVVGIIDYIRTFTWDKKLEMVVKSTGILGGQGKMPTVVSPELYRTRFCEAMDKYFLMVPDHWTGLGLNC
Sequence of Serine/threonine-protein kinase MARK2 (Homo sapiens) (Q7KZI7 whole entry): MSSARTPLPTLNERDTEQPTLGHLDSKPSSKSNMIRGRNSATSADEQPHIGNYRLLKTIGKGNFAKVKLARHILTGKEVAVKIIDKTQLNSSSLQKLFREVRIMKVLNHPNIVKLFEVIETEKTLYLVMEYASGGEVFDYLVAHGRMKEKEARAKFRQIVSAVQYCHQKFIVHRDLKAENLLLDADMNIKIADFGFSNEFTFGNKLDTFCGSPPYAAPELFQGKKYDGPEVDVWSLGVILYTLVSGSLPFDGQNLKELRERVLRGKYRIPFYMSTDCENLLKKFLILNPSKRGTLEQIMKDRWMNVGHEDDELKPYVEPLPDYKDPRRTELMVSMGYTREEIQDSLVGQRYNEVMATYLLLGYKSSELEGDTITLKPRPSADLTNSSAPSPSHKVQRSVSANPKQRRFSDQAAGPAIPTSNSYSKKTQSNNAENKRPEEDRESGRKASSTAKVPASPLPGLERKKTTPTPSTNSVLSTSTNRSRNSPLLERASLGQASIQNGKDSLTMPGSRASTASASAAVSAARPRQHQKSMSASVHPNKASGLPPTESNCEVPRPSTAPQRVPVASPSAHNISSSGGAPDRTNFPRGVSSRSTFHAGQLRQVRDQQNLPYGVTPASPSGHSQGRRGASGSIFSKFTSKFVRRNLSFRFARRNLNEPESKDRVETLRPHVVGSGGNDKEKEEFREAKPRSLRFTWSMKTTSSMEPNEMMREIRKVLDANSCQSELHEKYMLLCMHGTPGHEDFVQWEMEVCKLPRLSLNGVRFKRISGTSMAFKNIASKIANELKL
Sequence of eIF-2-alpha kinase GCN2 (Homo sapiens) (Q9P2K8 whole entry, the tested form may be a part): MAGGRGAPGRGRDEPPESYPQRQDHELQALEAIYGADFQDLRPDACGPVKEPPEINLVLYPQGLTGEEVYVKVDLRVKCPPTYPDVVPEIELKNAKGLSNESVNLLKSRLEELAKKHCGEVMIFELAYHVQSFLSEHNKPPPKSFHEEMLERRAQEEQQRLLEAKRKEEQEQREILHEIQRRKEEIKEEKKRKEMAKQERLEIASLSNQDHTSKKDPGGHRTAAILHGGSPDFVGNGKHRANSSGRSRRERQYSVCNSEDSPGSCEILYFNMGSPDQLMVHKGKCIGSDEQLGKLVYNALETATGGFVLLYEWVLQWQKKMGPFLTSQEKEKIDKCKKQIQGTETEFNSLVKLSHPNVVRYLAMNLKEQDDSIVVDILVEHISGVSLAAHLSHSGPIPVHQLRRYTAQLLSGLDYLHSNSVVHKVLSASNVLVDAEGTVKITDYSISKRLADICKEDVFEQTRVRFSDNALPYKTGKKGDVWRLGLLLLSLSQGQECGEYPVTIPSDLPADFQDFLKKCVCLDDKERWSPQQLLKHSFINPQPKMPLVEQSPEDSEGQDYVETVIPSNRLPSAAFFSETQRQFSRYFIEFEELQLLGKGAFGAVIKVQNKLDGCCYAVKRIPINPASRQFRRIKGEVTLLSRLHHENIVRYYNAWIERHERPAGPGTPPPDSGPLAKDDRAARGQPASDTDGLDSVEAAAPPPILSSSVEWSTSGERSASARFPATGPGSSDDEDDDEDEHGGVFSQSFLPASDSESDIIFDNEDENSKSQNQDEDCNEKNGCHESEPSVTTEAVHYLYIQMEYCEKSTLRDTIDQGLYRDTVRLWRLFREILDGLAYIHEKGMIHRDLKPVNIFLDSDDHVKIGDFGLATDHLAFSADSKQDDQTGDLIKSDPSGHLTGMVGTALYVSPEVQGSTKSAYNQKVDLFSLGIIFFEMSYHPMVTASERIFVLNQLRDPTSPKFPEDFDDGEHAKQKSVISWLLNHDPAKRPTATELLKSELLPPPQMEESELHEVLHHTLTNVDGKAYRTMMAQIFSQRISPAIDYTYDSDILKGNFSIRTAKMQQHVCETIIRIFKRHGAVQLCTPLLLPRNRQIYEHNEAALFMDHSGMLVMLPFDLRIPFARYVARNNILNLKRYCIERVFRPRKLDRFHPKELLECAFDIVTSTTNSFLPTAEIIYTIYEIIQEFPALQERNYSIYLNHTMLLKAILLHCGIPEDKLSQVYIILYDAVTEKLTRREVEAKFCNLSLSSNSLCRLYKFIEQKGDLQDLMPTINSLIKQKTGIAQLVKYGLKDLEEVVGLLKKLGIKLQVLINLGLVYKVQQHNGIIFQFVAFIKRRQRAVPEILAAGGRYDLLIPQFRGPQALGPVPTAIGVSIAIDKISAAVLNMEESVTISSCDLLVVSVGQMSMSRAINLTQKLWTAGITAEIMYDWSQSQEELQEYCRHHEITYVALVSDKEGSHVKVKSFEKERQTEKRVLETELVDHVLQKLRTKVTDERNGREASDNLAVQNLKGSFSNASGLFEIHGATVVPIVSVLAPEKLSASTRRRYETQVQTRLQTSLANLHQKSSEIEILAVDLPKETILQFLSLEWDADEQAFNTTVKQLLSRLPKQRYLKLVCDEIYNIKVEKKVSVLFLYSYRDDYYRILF
Sequence of Serine/threonine-protein kinase PLK1 (Homo sapiens) (P53350 whole entry): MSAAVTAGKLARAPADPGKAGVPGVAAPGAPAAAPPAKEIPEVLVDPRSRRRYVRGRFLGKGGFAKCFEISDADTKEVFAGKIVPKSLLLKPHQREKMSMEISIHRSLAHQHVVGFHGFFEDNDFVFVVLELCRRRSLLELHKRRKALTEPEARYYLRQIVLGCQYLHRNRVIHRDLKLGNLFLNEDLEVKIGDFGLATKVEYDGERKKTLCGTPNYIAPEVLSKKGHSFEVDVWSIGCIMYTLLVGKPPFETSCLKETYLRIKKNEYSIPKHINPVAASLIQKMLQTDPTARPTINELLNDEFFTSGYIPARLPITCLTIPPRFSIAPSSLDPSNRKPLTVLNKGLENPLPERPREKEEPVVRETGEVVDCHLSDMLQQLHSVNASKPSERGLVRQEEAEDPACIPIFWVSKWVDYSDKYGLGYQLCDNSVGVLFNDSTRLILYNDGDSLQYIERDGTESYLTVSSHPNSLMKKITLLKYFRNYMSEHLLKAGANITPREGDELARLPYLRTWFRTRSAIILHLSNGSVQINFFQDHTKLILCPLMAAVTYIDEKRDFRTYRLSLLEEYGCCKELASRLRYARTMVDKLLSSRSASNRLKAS

SMILES	inhibition [1] [%]	Activity [2]	inhibition [3] [%]	inhibition [4] [%]	inhibition [5] [%]	inhibition [6] [%]	inhibition [7] [%]	inhibition [8] [%]	inhibition [9] [%]	inhibition [10] [%]	inhibition [11] [%]	inhibition [12] [%]	inhibition [13] [%]	inhibition [14] [%]
C=CC(=O)Nc1ccccc1Nc1nc(Nc2ccc(N3CCN(C)CC3)cc2)ncc1Cl	14.6	Toxic	54.6	2.3	-2.8	-7.2	18.7	42.5	0.5	53.8	32.7	6.8	61.5	56.2
COc1cc(O)c2c(c1)/C=C/C[C@H](O)[C@H](O)C(=O)/C=C\C[C@H](C)OC2=O	-6.1	Toxic	61.5	19.3	4.3	3.6	30	65.4	21.7	40.2	15.4	15.1	64.9	54.5
C=CC(=O)Nc1ccccc1Oc1nc(Nc2cnn(CCOC)c2)ncc1Cl	1.2	Non-Toxic	59.9	11.3	15.2	-8.4	33.1	13	16.2	48.8	18.7	20.9	54.1	33.5
